Paper PMC5503496 (Drug Design, Development and Therapy, 2017)
“Also recorded” adds a separate entry of the source.

Legend:
mushroom tyrosinase = mushroom tyrosinase (Agaricus bisporus, UniProt C7FF04); assay: Kinetic analysis of the inhibition of tyrosinase; type: biochemical; details: Lineweaver-Burk plots, L-DOPA
[1] = system: pigmentation of zebrafish; assay: In vivo depigmentation assay in zebrafish; set-up: species or system zebrafish (Danio rerio); details: zebrafish embryos, 50 µM, 9 to 72 hpf
In short: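 Synchronized embryos from wild-type adults (kept at 28.5°C, 14 h light/10 h dark) were placed 2–3 per well in E3 medium (NaCl 5 mM, KCl 0.17 mM, CaCl2 0.33 mM, MgSO4 0.33 mM). […] Dechorionated embryos were anesthetized with MS-222, mounted in 1% methyl cellulose and photographed by stereomicroscope. Pigmentation was quantified by pixel measurement.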

[2] = system: melanin contents in zebrafish embryos; assay: Determination of melanin contents in zebrafish; type: in vivo, zebrafish (Danio rerio); details: 50 µM, 72 hpf

Chain of mushroom tyrosinase (C7FF04 1-392 limits assumed): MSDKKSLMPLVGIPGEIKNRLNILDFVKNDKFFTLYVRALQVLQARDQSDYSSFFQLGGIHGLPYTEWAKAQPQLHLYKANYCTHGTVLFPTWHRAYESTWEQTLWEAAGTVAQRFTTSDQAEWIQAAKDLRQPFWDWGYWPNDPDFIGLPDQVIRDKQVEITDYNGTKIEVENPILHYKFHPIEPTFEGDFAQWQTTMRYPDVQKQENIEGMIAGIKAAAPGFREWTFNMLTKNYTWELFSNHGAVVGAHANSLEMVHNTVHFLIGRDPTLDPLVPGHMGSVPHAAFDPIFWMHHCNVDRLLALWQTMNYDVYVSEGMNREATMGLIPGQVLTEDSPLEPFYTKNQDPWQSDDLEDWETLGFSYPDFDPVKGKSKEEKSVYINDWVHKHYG

Row | Inhibition type (mushroom tyrosinase) | SMILES | pigmentation level (decreased to) [1] | melanin contents [2]
1 | mixed-type inhibition | Cc1ccc(C(C)C)cc1NC(=O)COC(=O)/C=C/c1ccccc1 [6a, 2-[2-methyl-5-(propan-2-yl)anilino]-2-oxoethyl (2E)-3-phenylprop-2-enoate] |  | 
2 |  | O=c1cc(CO)occ1O [Kojic acid] | 24.2% | only slightly reduced the melanin contents
3 | mixed-type inhibition | Cc1ccc(C(C)C)cc1NC(=O)COC(=O)/C=C/c1ccccc1O [6b, 2-[2-methyl-5-(propan-2-yl)anilino]-2-oxoethyl (2E)-3-(2-hydroxyphenyl)prop-2-enoate] |  | 

Row | SMILES | Inhibition type (mushroom tyrosinase) | pigmentation level (decreased to) [1] | melanin contents [2]
4 | Cc1ccc(C(C)C)cc1NC(=O)COC(=O)c1ccc(O)cc1O [4c, 2-[2-methyl-5-(propan-2-yl)anilino]-2-oxoethyl 2,4-dihydroxybenzoate] | non-competitive inhibition; also recorded: non-competitively |  | 
